According to ChEMBL document CHEMBL2407075, “Sulphonamido-quinoxalines: search for anticancer agent” (Eur J Med Chem, 2013):

Key:
Type in all cases: functional
[1] = test system: SK-MEL-2; assay: Growth inhibition of human SK-MEL-2 cells assessed as cell growth at 10^-4 M after 48 hrs by sulforhodamine B assay; details: SK-MEL-2, 48 h, read-out: Activity
[2] = test system: CCRF-CEM; assay: Growth inhibition of human CCRF-CEM cells assessed as cell growth at 10^-4 M after 48 hrs by sulforhodamine B assay; details: read-out: Activity
[3] = test system: OVCAR-8; assay: Growth inhibition of human OVCAR8 cells assessed as cell growth at 10^-5 M after 48 hrs by sulforhodamine B assay; details: OVCAR-8, 48 h, read-out: Activity
[4] = test system: SK-MEL-2; assay: Growth inhibition of human SK-MEL-2 cells assessed as cell growth at 10^-5 M after 48 hrs by sulforhodamine B assay; details: SK-MEL-2, 48 h, read-out: Activity
[5] = test system: CCRF-CEM; assay: Growth inhibition of human CCRF-CEM cells assessed as cell growth at 10^-5 M after 48 hrs by sulforhodamine B assay; details: read-out: Activity
[6] = test system: HCT-15; assay: Growth inhibition of human HCT15 cells assessed as cell growth at 10^-6 M after 48 hrs by sulforhodamine B assay; details: HCT-15, 48 h, read-out: Activity
[7] = test system: CCRF-CEM; assay: Growth inhibition of human CCRF-CEM cells assessed as cell growth at 10^-6 M after 48 hrs by sulforhodamine B assay; details: read-out: Activity
[8] = test system: SK-MEL-2; assay: Growth inhibition of human SK-MEL-2 cells assessed as cell growth at 10^-7 M after 48 hrs by sulforhodamine B assay; details: SK-MEL-2, 48 h, read-out: Activity
[9] = test system: SK-MEL-28; assay: Growth inhibition of human SK-MEL-28 cells assessed as cell growth at 10^-7 M after 48 hrs by sulforhodamine B assay; details: SK-MEL-28, 48 h, read-out: Activity
[10] = test system: CCRF-CEM; assay: Growth inhibition of human CCRF-CEM cells assessed as cell growth at 10^-7 M after 48 hrs by sulforhodamine B assay; details: read-out: Activity
[11] = test system: CCRF-CEM; assay: Growth inhibition of human CCRF-CEM cells assessed as cell growth at 10^-8 M after 48 hrs by sulforhodamine B assay; details: read-out: Activity
[12] = test system: LOX IMVI; assay: Growth inhibition of human LOXIMVI cells after 48 hrs by sulforhodamine B assay
Method in brief: (§1)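 Adherent cells in RPMI 1640 with 5% FBS and 2 mM L-glutamine were plated at 5000–40,000 cells/well and grown 24 h. Five concentrations (0.01–100 µM, DMSO stock) were added for 48 h at 37 °C. Cells were fixed with cold TCA (10% final) and stained with SRB, read at 515 nm. GI50 came from log concentration–growth curves against time-zero and control plates.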

[13] = test system: CCRF-CEM; assay: Growth inhibition of human CCRF-CEM cells after 48 hrs by sulforhodamine B assay; details: read-out: LC50 (the source's name)
Method in brief: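 Leukemia suspension cells in RPMI 1640 with 5% FBS and 2 mM L-glutamine were plated at 5000–40,000 cells/well and grown 24 h. Five concentrations (0.01–100 µM) were given for 48 h at 37 °C. Settled cells were fixed with 80% TCA (16% final) and SRB-stained, read at 515 nm. GI50 came from dose–response curves against time-zero and control plates.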

[14] = test system: SK-MEL-5; assay: Growth inhibition of human SK-MEL-5 cells after 48 hrs by sulforhodamine B assay; details: SK-MEL-5, 48 h
[15] = test system: SF-295; assay: Growth inhibition of human SF295 cells after 48 hrs by sulforhodamine B assay; details: SF-295, 48 h; method in brief: as §1
[16] = read-out: LC50 (the source's name)

Compound	growth at 100 µM [1] [%]	growth at 100 µM [2] [%]	growth at 10 µM [3] [%]	growth at 10 µM [4] [%]	growth at 10 µM [5] [%]	growth at 1 µM [6] [%]	growth at 1 µM [7] [%]	growth at 0.1 µM [8] [%]	growth at 0.1 µM [9] [%]	growth at 0.1 µM [10] [%]	growth at 0.01 µM [11] [%]	TGI [12] [µM]	CC50 [12, 16] [µM]	CC50 [13] [µM]	GI50 [14] [µM]	GI50 [15] [µM]	CC50 [15, 16] [µM]
O=S(=O)(Nc1ccc(Cl)cc1)c1ccc2nc(-c3ccccc3)c(-c3ccccc3)nc2c1	69	64	6	-56	-40	87	79	99	96	91	88	> 100	> 100	> 100	–	–	–
O=S(=O)(Nc1ccccn1)c1ccc2nc(-c3ccccc3)c(-c3ccccc3)nc2c1	–	–	–	–	–	–	–	–	–	–	–	–	–	–	1.46	1.87	100
